# Published values collected from several papers.
# Protocols differ between the studies behind these lines.
# XDH: Xanthine dehydrogenase/oxidase (XDH, Bos taurus, UniProt P80457)
# SIRT1: NAD-dependent protein deacetylase sirtuin-1 (SIRT1, Homo sapiens, UniProt Q96EB6)
# SPHK2: Sphingosine kinase 2 (SPHK2, Homo sapiens, UniProt Q9NRA0)
Structure (SMILES),target,test,setting,measurement,value
C[C@]12CC[C@@H]3c4ccc(O)cc4CC[C@H]3[C@@H]1CC[C@@H]2O,"Protein disulfide-isomerase (P4HB, Homo sapiens, UniProt P07237)","thermal stability, DSF",100 µM,ΔTm,1.38 °C
Oc1ncnc2[nH]ncc12,XDH,"enzyme activity, inhibitor, absorbance",50 µg/mL,inhibition,98.7%
CC(=S)NCCCC[C@H](NC(=O)OCc1ccccc1)C(=O)N[C@@H](Cc1c[nH]c2ccccc12)C(=O)N[C@@H](CCCNC(=N)N)C(N)=O,SIRT1,"enzyme activity, inhibitor",1 µM,inhibition,64%
CCCCc1ccc(CCc2ccc(-c3noc([C@@H]4CCCN4C(=N)N)n3)cc2C(F)(F)F)cc1,SPHK2,"enzyme activity, inhibitor, radiometric",0.3 µM,inhibition,59%
FC(F)(F)Oc1cccc(-c2cnc3ccc(-c4ccncc4)nn23)c1,"Tau-tubulin kinase 2 (TTBK2, Homo sapiens, UniProt Q6IQ55)","enzyme activity, inhibitor, radiometric",5 µM,activity vs control,105%
O=Cc1ccc(O)cc1,XDH,"enzyme activity, inhibitor, absorbance",100 µg/mL,inhibition,3.2%
O=C(Nc1ccc(CN2CCOCC2)c(C(F)(F)F)c1)c1ccc(C#Cc2cccc3cnccc23)cn1,"Oxidized purine nucleoside triphosphate hydrolase (NUDT1, Homo sapiens, UniProt P36639)","enzyme activity, activator",3 µM,activity vs control,140%
Cn1c(=O)[nH]c(=O)c2c1nc(S)n2CC(O)COc1ccc(Cl)cc1 (centres unmarked),"Legumain (Homo sapiens, UniProt Q99538)","enzyme activity, inhibitor, fluorescence",,kinact/KI,14800 M⁻¹ s⁻¹
CC(C)(O)[C@H]1CC[C@H](Nc2ccc3ncc(-c4cccc(C(F)(F)F)c4)n3n2)CC1,"Testis-specific serine/threonine-protein kinase 6 (TSSK6, Homo sapiens, UniProt Q9BXA6)","enzyme activity, inhibitor",1 µM,remaining activity,97.7%
N[C@@H]1CON=C1O,"Alanine racemase, biosynthetic (alr, Escherichia coli K-12, UniProt P0A6B4)","enzyme activity, inhibitor",,kinact/KI,8.6 M⁻¹ s⁻¹
O=C1CC(CCc2c[nH]c3ccccc23)Oc2c(Br)cc(Cl)cc21 (centres unmarked),SIRT1,"enzyme activity, inhibitor, fluorescence",200 µM,inhibition,19%
CCOC(=O)[C@](CC)(CCCS(=O)(=O)CCOCCOCCNC(=O)OC(C)(C)C)NC(=O)c1ccc(C2CC2)c(Cc2ccc(F)cc2)n1,"Cannabinoid receptor 2 (Cnr2, Mus musculus, UniProt P47936)","cAMP, agonist",,Emax,80%
[H]/N=C(\N)N1CCC[C@H]1c1nc(-c2ccc(OCC=Cc3cccc(C(F)(F)F)c3)c(C(F)(F)F)c2)no1,SPHK2,"enzyme activity, inhibitor, radiometric",0.3 µM,inhibition,56%
CCCCCc1cc(=O)c2cc(Cl)cc(Br)c2o1,SIRT1,"enzyme activity, inhibitor, fluorescence",200 µM,inhibition,9.8%
